# Assay results published in ChEMBL document CHEMBL1147102, “rpoN gene of Pseudomonas aeruginosa alters its susceptibility to quinolones and carbapenems” (2007).
# Tests used:
# Type in all cases: functional
# Pseudomonas aeruginosa [1] = assay: Antimicrobial activity against Pseudomonas aeruginosa PAO1 with pvdS mutation after 24 hrs; settings: PAO1, 24 h
# How it was run: (§1)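 Broth microdilution in LB broth, inoculum 1 × 10⁶ cells/ml. MIC read after 24 h at 37°C as the lowest concentration giving complete growth inhibition by unaided eye. For MBC, 10 μl from each well without visible growth was plated on LB agar and incubated 24 h at 37°C.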
# Pseudomonas aeruginosa [2] = assay: Antimicrobial activity against wild type Pseudomonas aeruginosa PAO1 after 24 hrs; settings: PAO1, 24 h; how it was run: as §1
# Pseudomonas aeruginosa [3] = assay: Antimicrobial activity against Pseudomonas aeruginosa PAO1 with rpoN mutation after 24 hrs; settings: PAO1, 24 h; how it was run: as §1
# Pseudomonas aeruginosa [4] = assay: Increase in GFP tagged vqsR protein expression in Pseudomonas aeruginosa PAO1 with rpoN mutation at 8 ug/ml by flow cytometry relative to wild type
# How it was run: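 Strains carried a plasmid GFP reporter driven by the vqsR promoter. Cells were grown in LB broth with carbenicillin 400 μg/ml. Stationary-phase (overnight) cultures were washed, resuspended in fresh LB and given ofloxacin 8 μg/ml. Samples were taken over 0–5 h, washed and resuspended in PBS. Mean fluorescence intensity came from 20,000 events, corrected for background (PAO1 without gfp). Three experiments.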
# Pseudomonas aeruginosa [5] = assay: Increase in pvdS gene expression in Pseudomonas aeruginosa PAO1 with rpoN mutation at 8 ug/ml after 3 hrs relative to wild type
# How it was run: (§2)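 Overnight LB cultures were washed and resuspended in fresh LB with ofloxacin 8 μg/ml. Sampling was at 0, 1, 3 and 5 h, with RNA stabilized immediately. DNase-treated total RNA (~650 ng) was reverse transcribed. qRT-PCR was quantified against external plasmid standard curves and normalized to the rpsL reference gene. Triplicate reactions.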
# Pseudomonas aeruginosa [6] = assay: Increase in vqsR gene expression in Pseudomonas aeruginosa PAO1 with rpoN mutation at 8 ug/ml relative to wild type; how it was run: as §2
Structure (SMILES),MBC (Pseudomonas aeruginosa [1]) [µg/mL],MIC (Pseudomonas aeruginosa [1]) [µg/mL],MBC (Pseudomonas aeruginosa [2]) [µg/mL],MIC (Pseudomonas aeruginosa [2]) [µg/mL],MBC (Pseudomonas aeruginosa [3]) [µg/mL],MIC (Pseudomonas aeruginosa [3]) [µg/mL],Fold change (Pseudomonas aeruginosa [4]),Fold change (Pseudomonas aeruginosa [5]),Fold change (Pseudomonas aeruginosa [6])
O=C(O)c1cn(C2CC2)c2cc(N3CCNCC3)c(F)cc2c1=O [CIPROFLOXACIN],0.25,0.125,0.5,0.125,2,0.25,,,
CC1COc2c(N3CCN(C)CC3)c(F)cc3c(=O)c(C(=O)O)cn1c23 (configuration not stated) [OFLOXACIN],2,1,1,1,2,1,8,30,2.5
C[C@@H](O)[C@H]1C(=O)N2C(C(=O)O)=C(SCCNC=N)C[C@H]12 [IMIPENEM ANHYDROUS],4,1,1,1,16,1,,,
C[C@@H](O)[C@H]1C(=O)N2C(C(=O)[O-])=C(SC3Cn4cnc[n+]4C3)[C@H](C)[C@H]12 (some centres not stated) [BIAPENEM],1,0.5,2,0.5,16,0.5,,,
